Results on 2 molecules are retold here after ChEMBL document CHEMBL1649151, “Urinary bactericidal activity of Doripenem versus that of levofloxacin in patients with complicated urinary tract infections or pyelonephritis” (Antimicrob Agents Chemother, 2009).

≈ marks a conversion by molar mass, not a printed value.

Assay [1] relates to Escherichia coli. As to the kind of experiment: Antimicrobial activity against Escherichia coli 1889646 B-F isolated from patient with pyelonephritis assessed as >3-log reduction in urinary bacterial titer after 20 hrs. The assay is classed as functional, Urine. A digest of the protocol: (§1)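 Urine was collected on day 3 of i.v. therapy (steady state) over 4-h intervals from infusion start (0–4 to 20–24 h), stored at –80°C and sterile filtered. It was serially diluted twofold (1:0 up to 1:131,072) in the patient's own pre-dose drug-free urine. Microdilution used a final inoculum of 1.0 x 10^6 to 9.5 x 10^6 CFU/ml, incubated 18 h at 37°C in air. 10 µl was subcultured onto 5% blood Columbia agar for 24 h at 37°C. The bactericidal endpoint was >99.9% (>3-log) kill, reported as a reciprocal titer.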

The test system of assay [2] is Enterococcus faecalis. As to the kind of experiment: Antimicrobial activity against Enterococcus faecalis 2215770 B-T isolated from patient with pyelonephritis assessed as >3-log reduction in urinary bacterial titer after 16 hrs. It is filed as functional, Urine. A digest of the protocol: (§2)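 Urine was collected before dosing and on day 3 of i.v. therapy (steady state), in 4-h intervals from infusion start (0–4 to 20–24 h), stored at −80°C and sterile filtered. It was serially diluted twofold (1:0 to 1:131,072) in the patient's drug-free pre-dose urine. Microdilution used an inoculum of 1.0 x 10^6–9.5 x 10^6 CFU/ml, incubated 18 h at 37°C, then subcultured 24 h on blood agar. The endpoint was >99.9% kill, reported as reciprocal titer.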

The test system of assay [3] is Escherichia coli. As to the kind of experiment: Antimicrobial activity against Escherichia coli 1949825 B-K isolated from patient with pyelonephritis assessed as >3-log reduction in urinary bacterial titer after 16 hrs. The assay is classed as functional, Urine. A digest of the protocol: (§3)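 Patient urine was collected on day 3 of i.v. therapy (steady state) over 4-h intervals after infusion start, stored at –80°C, and sterile filtered. It was twofold serially diluted (1:0 to 1:131,072) in the patient's own pre-dose drug-free urine, inoculated to 1.0 x 10^6–9.5 x 10^6 CFU/ml, and incubated for 18 h at 37°C. Subcultures were grown on blood agar for 24 h. The UBT is the reciprocal of the highest dilution giving >99.9% kill.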

Assay [4] deals with Escherichia coli. As to the kind of experiment: Antimicrobial activity against Escherichia coli 1889646 B-F isolated from patient with pyelonephritis assessed as >3-log reduction in urinary bacterial titer after 16 hrs. It is filed as functional, Urine. In outline:
as §1

The test system of assay [5] is Escherichia coli. The assay is described as follows: Antimicrobial activity against Escherichia coli 1949825 B-K isolated from patient with pyelonephritis assessed as >3-log reduction in urinary bacterial titer after 20 hrs. The assay is classed as functional, Urine. In outline:
as §3

Assay [6] has as its system Escherichia coli. As to the kind of experiment: Antimicrobial activity against Escherichia coli 1949825 B-K isolated from patient with pyelonephritis by Etest. It is filed as functional.
For assay [7], the system named is Escherichia coli. As to the kind of experiment: Antimicrobial activity against Escherichia coli 2062717 B-P isolated from patient with pyelonephritis assessed as >3-log reduction in urinary bacterial titer after 8 hrs. The assay is classed as functional, Urine.
In assay [8] the test system is Escherichia coli. The assay is described as follows: Antimicrobial activity against Escherichia coli 1889646 B-F isolated from patient with pyelonephritis assessed as >3-log reduction in urinary bacterial titer after 8 hrs. The assay is classed as functional, Urine. A digest of the protocol: as §1
For assay [9], the system named is Escherichia coli. As to the kind of experiment: Antimicrobial activity against Escherichia coli 1821385 B-C isolated from patient with pyelonephritis assessed as >3-log reduction in urinary bacterial titer after 8 hrs. The assay is classed as functional, Urine. In outline:
as §1

Assay [10] has as its system Escherichia coli. As to the kind of experiment: Antimicrobial activity against Escherichia coli 2297257 B-W isolated from patient with pyelonephritis assessed as >3-log reduction in urinary bacterial titer after 8 hrs. It is filed as functional, Urine.
Assay [11] relates to Escherichia coli. The assay is described as follows: Antimicrobial activity against Escherichia coli 1889646 B-F isolated from patient with pyelonephritis assessed as >3-log reduction in urinary bacterial titer after 4 hrs. It is filed as functional, Urine. A digest of the protocol: as §1
Assay [12] concerns Escherichia coli. The assay is described as follows: Antimicrobial activity against Escherichia coli 1780063 B-A isolated from patient with pyelonephritis assessed as >3-log reduction in urinary bacterial titer after 4 hrs. The assay is classed as functional, Urine. A digest of the protocol:
as §2

Assay [13] in a line: T>MIC in Pseudomonas aeruginosa infected in thigh of neutropenic mouse at 500 mg/kg, iv administered every 8 hrs. The assay is classed as functional.
Assay [14] concerns Escherichia coli. As to the kind of experiment: Antimicrobial activity against Escherichia coli 2062717 B-P isolated from patient with pyelonephritis assessed as >3-log reduction in urinary bacterial titer after 24 hrs. The assay is classed as functional, Urine.
The subject of assay [15] is Escherichia coli. The assay is described as follows: Antimicrobial activity against Escherichia coli 1949826 B-L isolated from patient with pyelonephritis assessed as >3-log reduction in urinary bacterial titer after 24 hrs. The assay is classed as functional, Urine. A digest of the protocol:
as §3

For assay [16], the system named is Escherichia coli. As to the kind of experiment: Antimicrobial activity against Escherichia coli 1889646 B-F isolated from patient with pyelonephritis assessed as >3-log reduction in urinary bacterial titer after 24 hrs. The assay is classed as functional, Urine. In outline: as §1
The test system of assay [17] is Staphylococcus haemolyticus. The assay is described as follows: Antimicrobial activity against Staphylococcus haemolyticus 1949819 B-M isolated from patient with pyelonephritis assessed as >3-log reduction in urinary bacterial titer after 24 hrs. The assay is classed as functional, Urine.
In assay [18] the test system is Escherichia coli. The assay is described as follows: Antimicrobial activity against Escherichia coli 1889645 B-I isolated from patient with pyelonephritis assessed as >3-log reduction in urinary bacterial titer after 20 hrs. The assay is classed as functional, Urine. A digest of the protocol: as §1
Assay [19] has as its system Escherichia coli. As to the kind of experiment: Antimicrobial activity against Escherichia coli 1780064 A-X isolated from patient with pyelonephritis assessed as >3-log reduction in urinary bacterial titer after 4 hrs. The assay is classed as functional, Urine. A digest of the protocol: as §1
Assay [20] has as its system Serratia marcescens. The assay is described as follows: Antimicrobial activity against Serratia marcescens 2297260 B-U isolated from patient with pyelonephritis assessed as >3-log reduction in urinary bacterial titer after 16 hrs. The assay is classed as functional, Urine.
Assay [21] has as its system Escherichia coli. The assay is described as follows: Antimicrobial activity against Escherichia coli 2062716 B-R isolated from patient with pyelonephritis assessed as >3-log reduction in urinary bacterial titer after 16 hrs. It is filed as functional, Urine. In outline: as §3
For assay [22], the system named is Escherichia coli. As to the kind of experiment: Antimicrobial activity against Escherichia coli 1821386 B-D isolated from patient with pyelonephritis assessed as >3-log reduction in urinary bacterial titer after 16 hrs. It is filed as functional, Urine. A digest of the protocol:
as §1

Assay [23] deals with Enterococcus faecalis. The assay is described as follows: Antimicrobial activity against Enterococcus faecalis 2215767-10 B-S isolated from patient with pyelonephritis by Etest. It is filed as functional.
Assay [24] concerns Enterococcus faecalis. As to the kind of experiment: Antimicrobial activity against Enterococcus faecalis 2215767-10 B-S isolated from patient with pyelonephritis assessed as >3-log reduction in urinary bacterial titer after 12 hrs. It is filed as functional, Urine. A digest of the protocol: as §2
For assay [25], the system named is Staphylococcus epidermidis. As to the kind of experiment: Antimicrobial activity against Staphylococcus epidermidis 2297262-9 B-V isolated from patient with pyelonephritis assessed as >3-log reduction in urinary bacterial titer after 12 hrs. The assay is classed as functional, Urine.
The subject of assay [26] is Escherichia coli. As to the kind of experiment: Antimicrobial activity against Escherichia coli 1655646 A-Y isolated from patient with pyelonephritis assessed as >3-log reduction in urinary bacterial titer after 8 hrs. The assay is classed as functional, Urine. In outline:
as §2

Assay [27] deals with Staphylococcus aureus. The assay is described as follows: Antimicrobial activity against Staphylococcus aureus 2215767-9 B-S isolated from patient with pyelonephritis assessed as >3-log reduction in urinary bacterial titer after 8 hrs. It is filed as functional, Urine.
The test system of assay [28] is Staphylococcus aureus. As to the kind of experiment: Antimicrobial activity against Staphylococcus aureus 1889640 A-Z isolated from patient with pyelonephritis assessed as >3-log reduction in urinary bacterial titer after 4 hrs. The assay is classed as functional, Urine.
The next assay has as its system Pseudomonas aeruginosa. As to the kind of experiment: Antimicrobial activity against Pseudomonas aeruginosa 1821383 B-E isolated from patient with pyelonephritis assessed as >3-log reduction in urinary bacterial titer after 4 hrs. It is filed as functional, Urine.
The test system of assay [29] is Serratia marcescens. As to the kind of experiment: Antimicrobial activity against Serratia marcescens 2297260 B-U isolated from patient with pyelonephritis assessed as >3-log reduction in urinary bacterial titer after 4 hrs. The assay is classed as functional, Urine.
Assay [30] deals with Staphylococcus epidermidis. The assay is described as follows: Antimicrobial activity against Staphylococcus epidermidis 1949822 B-J isolated from patient with pyelonephritis assessed as >3-log reduction in urinary bacterial titer after 24 hrs. It is filed as functional, Urine.
The test system of assay [31] is Escherichia coli. As to the kind of experiment: Antimicrobial activity against Escherichia coli 2062716 B-R isolated from patient with pyelonephritis assessed as >3-log reduction in urinary bacterial titer after 24 hrs. The assay is classed as functional, Urine. A digest of the protocol:
as §3

The subject of assay [32] is Escherichia coli. The assay is described as follows: Antimicrobial activity against Escherichia coli 1889647 B-H isolated from patient with pyelonephritis assessed as >3-log reduction in urinary bacterial titer after 24 hrs. It is filed as functional, Urine. A digest of the protocol:
as §1

For assay [33], the system named is Escherichia coli. As to the kind of experiment: Antimicrobial activity against Escherichia coli 2062716 B-R isolated from patient with pyelonephritis assessed as >3-log reduction in urinary bacterial titer after 20 hrs. The assay is classed as functional, Urine. A digest of the protocol: as §3

Usually MIC stands for the lowest concentration found to suppress growth. For the molecule `C[C@@H](O)[C@H]1C(=O)N2C(C(=O)O)=C(S[C@@H]3CN[C@H](CNS(N)(=O)=O)C3)[C@H](C)[C@H]12` [DORIPENEM], the urinary bactericidal titer in the assay on Escherichia coli [1] is 65500; with Enterococcus faecalis [2] it was 512 reciprocal titer; with Escherichia coli [3], 2048 reciprocal titer; in the assay on Escherichia coli [4], 8192 reciprocal titer; in the assay on Escherichia coli [5], 4096 reciprocal titer; with Escherichia coli [7] it was 1024 reciprocal titer. The urinary bactericidal titer with Escherichia coli [8] was 32800 reciprocal titer; with Escherichia coli [9], 256 reciprocal titer; in the assay with Escherichia coli [10] it was 2048 reciprocal titer; in the assay with Escherichia coli [11] it was 65500 reciprocal titer; with Escherichia coli [12], 4096 reciprocal titer; with Escherichia coli [14], 2048 reciprocal titer. Further, the urinary bactericidal titer in the assay on Escherichia coli [15] was 16400 reciprocal titer; in the assay on Escherichia coli [16], 65500 reciprocal titer; in assay [17] it was 128 reciprocal titer; with Escherichia coli [18], 65500 reciprocal titer. This molecule had an MIC with Escherichia coli [6] of 0.03 µg/mL (≈ 0.0713 µM). Moreover, the “fT>MIC” value in assay [13] came to 20%.

Regarding `C[C@H]1COc2c(N3CCN(C)CC3)c(F)cc3c(=O)c(C(=O)O)cn1c23.C[C@H]1COc2c(N3CCN(C)CC3)c(F)cc3c(=O)c(C(=O)O)cn1c23.O` [LEVOFLOXACIN], the urinary bactericidal titer was 1024 reciprocal titer in the assay with Escherichia coli [19]; 128 reciprocal titer in the assay with Serratia marcescens [20]; 256 reciprocal titer in the assay on Escherichia coli [21]; 4096 reciprocal titer in the assay with Escherichia coli [22]; 1 reciprocal titer in the assay with Enterococcus faecalis [24]; 4 reciprocal titer in [25]. In addition, the urinary bactericidal titer was determined as 2048 reciprocal titer in the assay with Escherichia coli [26]; 0 reciprocal titer in the assay with Staphylococcus aureus [27]; 256 reciprocal titer in the assay on Staphylococcus aureus [28]; 32 reciprocal titer in the assay with Pseudomonas aeruginosa; 512 reciprocal titer in the assay with Serratia marcescens [29]; 1 reciprocal titer in [30]. Besides, the urinary bactericidal titer came to 64 reciprocal titer with Escherichia coli [31], 256 reciprocal titer in the assay with Escherichia coli [32] and 128 reciprocal titer with Escherichia coli [33]. In the assay with Enterococcus faecalis [23], this molecule came in with an MIC above 32 µg/mL.
